Where a SMILES comes first, the peptide text is derived from it. [ ]: non-standard residue; d: D form. The star is where a group is joined. Benzoyl(4-tBu) = CC(C)(C)c1ccc(C(=O)*)cc1; Lys(Et2) = CCN(CC)CCCC[C@H](N)C(=O)O
Tests used:
[1] = tested on: PRC2 complexes containing EED mutations (F97A, W364A, Y365A); assay: PRC2 methyltransferase assay with EED aromatic cage mutants; type: biochemical
Procedure, shortened: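 EZH2:EED:SUZ12 complexes carrying EED cage mutations made by site-directed mutagenesis, co-expressed in baculovirus-infected Sf9 cells, and FLAG-affinity purified like wild type. Reaction ran 1 h at 23 °C in 20 mM Tris-HCl pH 8, 5 mM DTT, 0.01% Triton X-100 with 1 µM 3H-SAM, 1 µM biotinylated H3(21–44), and 20 nM complex. Stopped by adding 7.5 M guanidine-HCl. Scintillation proximity read-out on streptavidin Flash-plates after 2 h. Normalised to no-compound (100%) and no-enzyme (0%) CPM.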

[2] = biological target: EED (Homo sapiens, UniProt O75530); conditions: cited from earlier work
Chain of EED (O75530 whole entry): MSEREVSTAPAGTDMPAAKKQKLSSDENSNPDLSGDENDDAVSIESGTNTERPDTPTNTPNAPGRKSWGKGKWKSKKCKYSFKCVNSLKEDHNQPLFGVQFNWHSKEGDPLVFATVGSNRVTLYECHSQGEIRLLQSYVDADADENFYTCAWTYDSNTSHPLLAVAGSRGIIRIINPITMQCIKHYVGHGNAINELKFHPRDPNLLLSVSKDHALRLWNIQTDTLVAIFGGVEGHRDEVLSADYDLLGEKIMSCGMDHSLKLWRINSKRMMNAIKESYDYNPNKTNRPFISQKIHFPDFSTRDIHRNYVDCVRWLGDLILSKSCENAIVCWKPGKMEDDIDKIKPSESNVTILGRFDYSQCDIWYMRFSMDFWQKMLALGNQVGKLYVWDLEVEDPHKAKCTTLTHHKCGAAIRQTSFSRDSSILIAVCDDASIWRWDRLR

SMILES | inhibition of basal catalytic activity of PRC2 with EED mutants [1] | affinity for EED in solution-based assays [2]
CCCc1cc(C)[nH]c(=O)c1CNC(=O)c1cc(-c2ccc(N3CCN(C(C)C)CC3)nc2)cc2c1cnn2C(C)C [UNC1999] | completely abrogates the activity | –
CCN(CC)CCCC[C@H](NC(=O)[C@H](CC(C)C)NC(=O)[C@H](C)NC(=O)[C@H](Cc1ccccc1)NC(=O)c1ccc(C(C)(C)C)cc1)C(=O)N[C@@H](CO)C(=O)OC [UNC3866] ({Benzoyl(4-tBu)}-FAL[Lys(Et2)]S-OMe) | – | lack of affinity

Source: paper PMC5376495 (ACS combinatorial science, 2017)
